NS3 helicase inh: blocks Hepatitis C virus NS3 helicase unwinding; NS3 helicase DNA unwinding, Cy5 molecular beacon fluorescence; inhibition, % at 10.9 µM; 0.56% of 290,000 active; AID 1800;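 active = inhibition above the mean of all tested compounds plus 3 SD, set per campaign, cut at about 35% in these data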;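 note: 0% = DMSO wells and 100% = thioflavine S control wells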
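Assay system – hepatitis C virus NS3 helicase domain fragment enzyme · Buffer or medium – MOPS pH 6.5, MgCl2, DTT, Tween20, BSA · Reagent – Cy5/quencher beacon DNA duplex and ATP to start · Compound – single 10.9 µM dose · Timing – 1 h at 25 °C · Technique – Cy5 beacon fluorescence read at start and 1 h · Measure – % inhibition of unwinding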
Lipid droplet: hepatic lipid droplet formation modulation | inhibition, % at 6.5 µM | 0.4% of 240,000 active | AID 1656 | AML12 mouse hepatocytes, oleate lipid droplets, BODIPY imaging;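 active = lipid droplet intensity inhibited by at least 50%, with more than 500 cells counted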
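Assay system: AML12 hepatocytes (mouse) / Also added: 100 µM oleic acid challenge / Times: overnight treatment with compound plus oleate / Detection: high-content imaging of BODIPY-stained droplets and DAPI nuclei / Evaluation: % inhibition of lipid droplet signal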
HSF1 inhib: HSF1 inhibition | NIH3T3-HGL HSE-luciferase, MG132-induced, luminescence 8 h; hits give low values | activity change, negative = inhibition, % at 7.5 µM (by protocol) | 0.77% of 300,000 active | AID 2098;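 active = more than half of replicate wells show activity change below -50%, luminescence cut by over half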;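 note: luciferase reports HSF-1 transcriptional activity via heat shock element; 0% = median of DMSO wells and -100% = zero luminescence signal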
HSP90 inh: blocks HSP90-mediated luciferase refolding in reticulocyte lysate | Rabbit reticulocyte lysate, luciferase refolding luminescence, 3 h | inhibition, % at 5.6 µM | 0.91% of 290,000 active;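 active = inhibition above the screen-wide mean plus 3 SD, computed separately per campaign, cut at about 16% in these data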;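 note: 0% = DMSO wells and 100% = 60 µM geldanamycin wells; inhibitors lower the luminescence because luciferase stays unfolded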
HSF-1 act: increases HSF-1 driven luciferase reporter signal; AID 504408; activation, % at 9 µM; 1.7% of 300,000 active; NIH3T3-HGL HSF-1 luciferase reporter, MG132, 8 h; 100% = twice DMSO control signal;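 active = mean replicate activation of at least 50% with a set share of replicates each reaching 50%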;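 note: 0% = median of the neutral control wells and 100% = twice that signal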
* marks the source's active call; other numbers are inactive results; / = not tested or not shown. The list is not random: actives were taken first. Their share in the collection is about 3.8%.

SMILES | NS3 helicase inh | Lipid droplet | HSF1 inhib | HSP90 inh | HSF-1 act
CC(C)(C)c1ccc(Cn2c(=N)n(CC(O)c3ccco3)c3ccccc32)cc1 (stereo not drawn) | -54 | -16 | 24 | -3 | 56*
CC(C)c1ccc(NC(=O)NCc2cccnc2)cc1 | -1 | 2 | -4 | 5 | -13
COc1ccccc1N1CCN(C(c2ccc(N(C)C)cc2)c2nnnn2CCc2ccccc2)CC1 (stereo not drawn) | -10 | -6 | -72* | -3 | -78
CCCS(=O)(=O)c1nnnn1-c1cccc(OC)c1 | -3 | -1 | -95* | 1 | -95
CCN(CC)S(=O)(=O)c1cccc(NC(=O)/C=C/c2ccc([N+](=O)[O-])cc2)c1 | -3 | 4 | 14 | -1 | 70*
CC(C)[C@H](NC(=O)Cc1ccccc1)C(=O)OCc1cc(=O)n2c(n1)sc1ccccc12 | 11 | 2 | -72* | 5 | -78
COc1ccc(NC(=O)NNC(=O)c2ccc(-c3ccccc3)cc2)c(OC)c1 | 1 | 2 | -23 | 5 | -31
COc1cnc(-c2ccccn2)nc1Sc1ccc(F)cc1 | 0 | / | -1 | -1 | 0
O=C(NC(=S)Nc1ccc(N2CCCCC2)c(Cl)c1)c1ccc2c(c1)OCCO2 | 2 | / | -60* | 2 | -64
COc1ccc2[nH]c3c(N4CCc5ccccc5C4)ncnc3c2c1 | -45 | -77 | 71 | -5 | 64*
Cc1cc(C(=O)N/N=C/c2cccnc2)n[nH]1 | -5 | / | -2 | 1 | 4
Cn1c(N/N=C/c2c[nH]c3ccccc23)nc2ccccc21 | -16 | / | 36 | 0 | 61*
CCOC(=O)N1CCN(C(=O)c2ccc3c(=O)n(-c4ccc(OC)cc4)c(=S)[nH]c3c2)CC1 | -4 | / | 6 | 3 | 52*
Cc1cnc(C(=O)Nc2ccc(-n3cnnn3)cc2)cn1 | 3 | 8 | -6 | 2 | 0
CCC(=O)NNC(=O)CSc1nnc(-c2ccccc2)c(-c2ccccc2)n1 | 9 | 1 | -74* | 1 | -78
COc1ccccc1OCC(=O)Nc1ccc(S(=O)(=O)N2CCCC2)cc1 | 3 | 14 | -62* | 2 | -70
COc1ccccc1OCC(=O)OCC(=O)Nc1sccc1C(N)=O | 3 | -4 | -2 | -1 | 2
O=C1C2CC=CCC2C(=O)N1c1ccc(NCCc2ccccc2)c([N+](=O)[O-])c1 (stereo not drawn) | -4 | -2 | 35 | -1 | 70*
CCCn1c2ccccc2c2cnn(CC(=O)NC3CCCCC3)c(=O)c21 | -4 | 2 | 5 | 0 | 17
CCCOC1CCCN(C(=O)c2cc(COc3c(F)cccc3F)on2)C1 (stereo not drawn) | 1 | 8 | 42 | -3 | 58*
CNC(=S)N/N=C/c1ccccc1Cl | 4 | 0 | -3 | -2 | -8
Cc1cc(-c2ccc(C(C)C)c(S(=O)(=O)NCc3ccco3)c2)on1 | 7 | -22 | -2 | -1 | 8
COc1ccc(C2c3[nH]c4ccccc4c3CCN2C(=O)c2ccc(=O)n(C)n2)c(F)c1 (stereo not drawn) | -3 | 4 | 5 | -1 | 17
Cc1ccc(N2C(=O)N(CC(=O)NC(N)=O)C(=O)C2C)cc1 (stereo not drawn) | 14 | -2 | -69* | 6 | -75
COc1ccc(/C=C/C(=O)N(C(C)C)C(C)C)cc1Br | -3 | -5 | 55 | -1 | 99*
SMILES | NS3 helicase inh | Lipid droplet | HSF1 inhib | HSP90 inh | HSF-1 act
COc1cc(NS(=O)(=O)c2ccc(NC(=O)Cc3ccccc3)cc2)nc(OC)n1 | 2 | 8 | 1 | -2 | -3
CC(=O)Oc1ccc(C(=O)Cc2ccccn2)c(O)c1 | 3 | 4 | -1 | 0 | 1
CCOC(=O)c1ccc(N/C=C\C(=O)c2cccc(OC)c2)cc1 | 0 | 3 | 4 | 3 | -9
NNC(=O)CSc1cccc2cccnc12 | -16 | 10 | -6 | -4 | -5
CS(=O)(=O)N(CC(=O)NCC1CCCO1)c1cc(Cl)ccc1Cl (stereo not drawn) | 1 | / | 18 | 4 | 54*
CC(C)C(C)N(Cc1ccc(C(=O)O)cc1)C(=O)c1ccc2ccccc2n1 (stereo not drawn) | / | / | 18 | / | 58*
O=C(c1ccco1)N1CCN(c2ccc(S(=O)(=O)N3CCCC3)cc2)CC1 | -6 | / | -14 | -2 | 1
COc1ccc(/C=N/Nc2ncc(-c3ccccc3)cn2)c(OC)c1 | 1 | -6 | -1 | -2 | 4
Nc1nn(-c2cccc(F)n2)cc1-c1ccc(Cl)cc1 | 13 | 6 | 32 | 3 | 85*
Cc1c(C(=O)NCCc2ccccc2)oc2ccccc12 | -1 | 0 | 32 | 7 | 62*
C=CCc1ccc(OCC(O)CO)c(OC)c1 (stereo not drawn) | 6 | 16 | 22 | -2 | 71*
Cc1ccc(-c2csc3nc[nH]c(=O)c23)c(C)c1 | 2 | -8 | 45 | -1 | 95*
CCOc1ccc(C2N(c3ccc(OC)cc3)C(=O)C3CCCN32)cc1OC (stereo not drawn) | -10 | / | -1 | 1 | 7
CCOc1cccc2cc(C(=O)NCc3ccc(Cl)cc3)c(=N)oc12 | 2 | 3 | 4 | 0 | 18
COC(=O)N/N=C/c1cccc(OCCSc2ccc(Cl)cc2)c1 | -10 | 15 | 23 | 5 | 57*
CC(NC(=O)CCc1ccccc1)c1ccc2c(c1)OCO2 (stereo not drawn) | -5 | 1 | 0 | -5 | 28
CCNC(=S)Nc1ccc(Cl)c([N+](=O)[O-])c1 | 3 | 2 | 5 | 3 | -1
COC(=O)c1ccc(C(=O)OC)c(-n2c(=O)c3ccccc3c3ccccc3c2=O)c1 | -1 | -1 | 53 | -3 | 78*
O=C(c1cccs1)N1CCN(c2cccc(Cl)c2)CC1 | -7 | -10 | 2 | -5 | 14
Cc1nc2ccc3nc(NC(=O)C4COc5ccccc5O4)sc3c2s1 (stereo not drawn) | -9 | -1 | 20 | 1 | 8
Cc1cc(-c2ccc(C(C)C)c(S(=O)(=O)NCCN3CCC(C)CC3)c2)on1 | -30 | -4 | 15 | 2 | 67*
CCCC[C@@H]1C[C@H]1[C@@H](NC(=O)c1ccco1)c1ccc(Cl)cc1 | -7 | -61 | -82* | -1 | -84
O=C(CN(c1ccc(Br)cc1)S(=O)(=O)c1ccc(Cl)c([N+](=O)[O-])c1)NCCc1ccccc1 | 0 | -7 | -5 | -2 | -15
CCOc1ccc(NS(=O)(=O)c2ccc(C(=O)N(C)Cc3cccc(OC)c3OC)cc2)cc1 | -13 | -53 | 2 | 0 | -13
COC1(OC)C(/C=C/c2ccc(Cl)cc2)C(C#N)(C#N)C1(OC)OC (stereo not drawn) | 14 | -6 | 80 | 6 | 99*
O=C(CN1CC(=O)Oc2ccccc21)OCC(=O)c1cccc(Br)c1 | 5 | / | 31 | 2 | 53*
O=C(NC1CCCCC1)C(c1ccco1)N(C(=O)c1csnn1)c1ccc(Cl)cc1 (stereo not drawn) | -2 | 7 | -89* | 0 | -90
O=C(CSc1nc2ccccc2[nH]1)Nc1ccc(F)c(F)c1 | -14 | -12 | -61* | 4 | -71
